The values that follow come from ChEMBL document CHEMBL4229372, “Synthesis and anti-mitotic activity of 2,4- or 2,6-disubstituted- and 2,4,6-trisubstituted-2H-pyrazolo[4,3-c]pyridines” (2018).

Structures are written as SMILES.

Holding throughout (assay type): functional
The test system of experiment [1] is K562. The experiment in a line: Cell cycle arrest in human K562 cells assessed as accumulation at sub G1 phase at 0.25 uM after 24 hrs by propidium iodide staining-based flow cytometric analysis (reference value: 15%). On the technique in general: A flow cytometer gives signals particle by particle.
Experiment [2] concerns K562. In words: Cell cycle arrest in human K562 cells assessed as accumulation at G1 phase at 0.25 uM after 24 hrs by propidium iodide staining-based flow cytometric analysis (reference value: 34.6%).
The subject of experiment [3] is K562. The experiment in a line: Cell cycle arrest in human K562 cells assessed as accumulation at S phase at 0.25 uM after 24 hrs by propidium iodide staining-based flow cytometric analysis (reference value: 50.3%).
The test system of experiment [4] is K562. The experiment in a line: Cell cycle arrest in human K562 cells assessed as accumulation at G2/M phase at 0.25 uM after 24 hrs by propidium iodide staining-based flow cytometric analysis (reference value: 15%).
Experiment [5] deals with MCF7. The experiment in a line: Cell cycle arrest in human MCF7 cells assessed as accumulation at sub G1 phase at 0.25 uM after 24 hrs by propidium iodide staining-based flow cytometric analysis (reference value: 7.1%). The procedure, abridged: (§1)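 MCF-7 cells in DMEM with 10% FBS and penicillin/streptomycin at 37 °C, 5% CO2. Asynchronous cells were treated 24 h, PBS-washed, trypsinized and quenched with 0.1% trypsin inhibitor. Staining used 5× citrate/IGEPAL/spermine/Tris buffer (pH 7.6) with 50 μg/mL propidium iodide. DNA content was read by 488 nm flow cytometry and cell-cycle phases modelled.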

The subject of experiment [6] is MCF7. In words: Cell cycle arrest in human MCF7 cells assessed as accumulation at G1 phase at 0.25 uM after 24 hrs by propidium iodide staining-based flow cytometric analysis (reference value: 60.7%). The procedure, abridged:
as §1

The subject of experiment [7] is MCF7. The experiment in a line: Cell cycle arrest in human MCF7 cells assessed as accumulation at S phase at 0.25 uM after 24 hrs by propidium iodide staining-based flow cytometric analysis (reference value: 34.1%). The procedure, abridged:
as §1

The subject of experiment [8] is MCF7. The experiment in a line: Cell cycle arrest in human MCF7 cells assessed as accumulation at G2/M phase at 0.25 uM after 24 hrs by propidium iodide staining-based flow cytometric analysis (reference value: 5.3%). The procedure, abridged:
as §1

Take `CC(=O)c1c(C)c2cnc(Nc3ccc(N4CCNCC4)cn3)nc2n(C2CCCC2)c1=O` [PALBOCICLIB]: the Activity is reported as 35% with K562 [1]; 54% in the experiment on K562 [2]; 30.1% with K562 [3]; 15.9% with K562 [4]; 7.5% in the experiment on MCF7 [5]; 90% in the experiment on MCF7 [6]. Besides, the figures for the Activity in the experiment with MCF7 [7] and in the experiment with MCF7 [8] were 5.5% and 4.6%, respectively.
